Consider two compounds from ChEMBL document CHEMBL2331523, “Regioselective synthesis of isoxazole-mercaptobenzimidazole hybrids and their in vivo analgesic and anti-inflammatory activity studies” (2013).

Type in all cases: functional
One assay deals with Mus musculus. The assay can be described thus: Analgesic activity in mouse assessed as increase in paw withdrawal latency at 50 mg/kg after 120 mins by hot plate test (reference value: 6.07 +/- 0.057 secs).
In assay [1] the test system is Rattus norvegicus. Briefly: Antiinflammatory activity in rat assessed as inhibition of carrageenan-induced paw oedema at 50 mg/kg after 60 mins relative to untreated control. The following applies: 1 h. Put shortly:
(§1)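 Carrageenan-induced hind-paw oedema (Winter method). The text names both rats and mice. Test agents dosed at 100 mg/kg body weight, reference at 50 mg/kg body weight. Paw thickness measured in mm at 60 and 180 min after carrageenan injection. Percent oedema inhibition calculated against the saline control group. Six animals per group, mean ± SD. One-way ANOVA with Newman-Keuls test.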

Assay [2] concerns Rattus norvegicus. Briefly: Antiinflammatory activity in rat assessed as inhibition of carrageenan-induced paw oedema at 50 mg/kg after 180 mins relative to untreated control. The following applies: 3 h. In a few lines: as §1

For `CC(C)=CCN1CC[C@]2(C)c3cc(O)ccc3C[C@H]1[C@H]2C` [(+)-PENTAZOCINE], the Time in the assay with Mus musculus is 14.1 s.

Take `O=C(O)Cc1ccccc1Nc1c(Cl)cccc1Cl` [DICLOFENAC]: the inhibition in vivo – broadly, how much of the control response was suppressed – at 50 mg/kg in the assay with Rattus norvegicus [1] stood at 44.5%; in the assay with Rattus norvegicus [2] it was 45.8%.
